Measured values reported in ChEMBL document CHEMBL5058577, “EUbOPEN Chemogenomics Library 2 (Multiplex)” (2022).

Tested on: U2OS
Assay: Multiplex assay against U2OS
Assay type: toxicity, cell-based
Settings: human
Summary of the method: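 Compound was added to live cells that had been stained at seeding with Hoechst33342, BioTracker Green Microtubule Cytoskeleton Dye, MitoTracker Red and Annexin V Alexa Fluor 680, and imaging followed on a CQ1 microscope at 37°C and 5% CO2. CellPathfinder machine-learning gating divided cells into Hoechst high-intensity objects or normal cells, normal cells into healthy, pyknosed or fragmented nuclei, and pyknosed cells into mitotic or apoptotic. Tubulin, mitochondrial-mass and membrane-permeability phenotypes are per cents of healthy-nucleus cells.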

[1] = 12 h, 1 µM, compound concentration 1 uM, replicate 1
[2] = 12 h, 1 µM, compound concentration 1 uM, replicate 2
[3] = 12 h, 10 µM, compound concentration 10 uM, replicate 1
[4] = 12 h, 10 µM, compound concentration 10 uM, replicate 2
[5] = 24 h, 1 µM, compound concentration 1 uM, replicate 1
[6] = 24 h, 1 µM, compound concentration 1 uM, replicate 2
[7] = 24 h, 10 µM, compound concentration 10 uM, replicate 1
[8] = 24 h, 10 µM, compound concentration 10 uM, replicate 2
[9] = 48 h, 1 µM, compound concentration 1 uM, replicate 1
[10] = 48 h, 1 µM, compound concentration 1 uM, replicate 2
[11] = 48 h, 10 µM, compound concentration 10 uM, replicate 1
[12] = 48 h, 10 µM, compound concentration 10 uM, replicate 2

SMILES: O=C(NCCNCC(O)COc1ccc(O)cc1)N1CCOCC1.O=C(NCCNCC(O)COc1ccc(O)cc1)N1CCOCC1.O=C(O)/C=C/C(=O)O (stereo not given) [XAMOTEROL FUMARATE]
- Population Apoptotic (%) [1]: 71%
- Population Fragmented Nuclei (%) [1]: 27%
- Population Healthy Nuclei (%) [1]: 66%
- Population Hoechst High Intensity Objects (%) [1]: 2%
- Population Membrane Permeable-Phenotype (%) [1]: 6%
- Population Mitochondria Different-Phenotype (%) [1]: 1%
- Population Mitotic Cells (%) [1]: 28%
- Population Normal (%) [1]: 97%
- Population Pyknosed Nuclei (%) [1]: 5%
- Population Tubulin-Different-Phenotype (%) [1]: 2%
- Total Cell Count [1]: 265
- Population Apoptotic (%) [2]: 83%
- Population Fragmented Nuclei (%) [2]: 19%
- Population Healthy Nuclei (%) [2]: 68%
- Population Hoechst High Intensity Objects (%) [2]: 3%
- Population Membrane Permeable-Phenotype (%) [2]: 13%
- Population Mitotic Cells (%) [2]: 16%
- Population Normal (%) [2]: 96%
- Population Pyknosed Nuclei (%) [2]: 11%
- Population Tubulin-Different-Phenotype (%) [2]: 5%
- Total Cell Count [2]: 110
- Population Apoptotic (%) [3]: 92%
- Population Fragmented Nuclei (%) [3]: 28%
- Population Healthy Nuclei (%) [3]: 60%
- Population Hoechst High Intensity Objects (%) [3]: 0%
- Population Membrane Permeable-Phenotype (%) [3]: 6%
- Population Mitochondria Different-Phenotype (%) [3]: 2%
- Population Mitotic Cells (%) [3]: 7%
- Population Normal (%) [3]: 99%
- Population Pyknosed Nuclei (%) [3]: 11%
- Population Tubulin-Different-Phenotype (%) [3]: 4%
- Total Cell Count [3]: 239
- Population Apoptotic (%) [4]: 100%
- Population Fragmented Nuclei (%) [4]: 15%
- Population Healthy Nuclei (%) [4]: 73%
- Population Hoechst High Intensity Objects (%) [4]: 4%
- Population Membrane Permeable-Phenotype (%) [4]: 4%
- Population Mitochondria Different-Phenotype (%) [4]: 3%
- Population Mitotic Cells (%) [4]: 0%
- Population Normal (%) [4]: 95%
- Population Tubulin-Different-Phenotype (%) [4]: 7%
- Total Cell Count [4]: 118
- Population Apoptotic (%) [5]: 85%
- Population Fragmented Nuclei (%) [5]: 24%
- Population Healthy Nuclei (%) [5]: 68%
- Population Hoechst High Intensity Objects (%) [5]: 0%
- Population Membrane Permeable-Phenotype (%) [5]: 5%
- Population Mitochondria Different-Phenotype (%) [5]: 0%
- Population Mitotic Cells (%) [5]: 15%
- Population Normal (%) [5]: 99%
- Population Pyknosed Nuclei (%) [5]: 6%
- Population Tubulin-Different-Phenotype (%) [5]: 1%
- Total Cell Count [5]: 312
- Population Apoptotic (%) [6]: 80%
- Population Fragmented Nuclei (%) [6]: 18%
- Population Healthy Nuclei (%) [6]: 69%
- Population Hoechst High Intensity Objects (%) [6]: 1%
- Population Membrane Permeable-Phenotype (%) [6]: 10%
- Population Mitochondria Different-Phenotype (%) [6]: 4%
- Population Mitotic Cells (%) [6]: 20%
- Population Normal (%) [6]: 98%
- Population Pyknosed Nuclei (%) [6]: 11%
- Population Tubulin-Different-Phenotype (%) [6]: 5%
- Total Cell Count [6]: 129
- Population Apoptotic (%) [7]: 89%
- Population Fragmented Nuclei (%) [7]: 22%
- Population Healthy Nuclei (%) [7]: 66%
- Population Hoechst High Intensity Objects (%) [7]: 1%
- Population Membrane Permeable-Phenotype (%) [7]: 6%
- Population Mitochondria Different-Phenotype (%) [7]: 2%
- Population Mitotic Cells (%) [7]: 10%
- Population Normal (%) [7]: 98%
- Population Pyknosed Nuclei (%) [7]: 10%
- Population Tubulin-Different-Phenotype (%) [7]: 2%
- Total Cell Count [7]: 270
- Population Apoptotic (%) [8]: 78%
- Population Fragmented Nuclei (%) [8]: 16%
- Population Healthy Nuclei (%) [8]: 70%
- Population Mitotic Cells (%) [8]: 21%
- Population Pyknosed Nuclei (%) [8]: 12%
- Population Tubulin-Different-Phenotype (%) [8]: 6%
- Total Cell Count [8]: 152
- Population Apoptotic (%) [9]: 90%
- Population Fragmented Nuclei (%) [9]: 18%
- Population Healthy Nuclei (%) [9]: 75%
- Population Hoechst High Intensity Objects (%) [9]: 1%
- Population Membrane Permeable-Phenotype (%) [9]: 4%
- Population Mitochondria Different-Phenotype (%) [9]: 2%
- Population Mitotic Cells (%) [9]: 9%
- Population Normal (%) [9]: 98%
- Population Pyknosed Nuclei (%) [9]: 6%
- Population Tubulin-Different-Phenotype (%) [9]: 2%
- Total Cell Count [9]: 472
- Population Apoptotic (%) [10]: 91%
- Population Fragmented Nuclei (%) [10]: 23%
- Population Healthy Nuclei (%) [10]: 62%
- Population Hoechst High Intensity Objects (%) [10]: 2%
- Population Membrane Permeable-Phenotype (%) [10]: 6%
- Population Mitochondria Different-Phenotype (%) [10]: 3%
- Population Mitotic Cells (%) [10]: 8%
- Population Normal (%) [10]: 97%
- Population Pyknosed Nuclei (%) [10]: 13%
- Population Tubulin-Different-Phenotype (%) [10]: 4%
- Total Cell Count [10]: 171
- Population Apoptotic (%) [11]: 89%
- Population Fragmented Nuclei (%) [11]: 18%
- Population Healthy Nuclei (%) [11]: 68%
- Population Hoechst High Intensity Objects (%) [11]: 1%
- Population Membrane Permeable-Phenotype (%) [11]: 2%
- Population Mitochondria Different-Phenotype (%) [11]: 1%
- Population Mitotic Cells (%) [11]: 10%
- Population Normal (%) [11]: 98%
- Population Pyknosed Nuclei (%) [11]: 12%
- Population Tubulin-Different-Phenotype (%) [11]: 2%
- Total Cell Count [11]: 392
- Population Apoptotic (%) [12]: 94%
- Population Fragmented Nuclei (%) [12]: 17%
- Population Healthy Nuclei (%) [12]: 73%
- Population Hoechst High Intensity Objects (%) [12]: 2%
- Population Membrane Permeable-Phenotype (%) [12]: 4%
- Population Mitochondria Different-Phenotype (%) [12]: 4%
- Population Mitotic Cells (%) [12]: 5%
- Population Normal (%) [12]: 97%
- Population Pyknosed Nuclei (%) [12]: 9%
- Population Tubulin-Different-Phenotype (%) [12]: 6%
- Total Cell Count [12]: 206

SMILES: COc1cc(Nc2ncc3c(n2)-c2ccc(Cl)cc2C(c2c(F)cccc2OC)=NC3)ccc1C(=O)O [ALISERTIB]
- Population Apoptotic (%) [1]: 63%
- Population Fragmented Nuclei (%) [1]: 23%
- Population Healthy Nuclei (%) [1]: 65%
- Population Hoechst High Intensity Objects (%) [1]: 1%
- Population Membrane Permeable-Phenotype (%) [1]: 4%
- Population Mitochondria Different-Phenotype (%) [1]: 3%
- Population Mitotic Cells (%) [1]: 36%
- Population Normal (%) [1]: 98%
- Population Pyknosed Nuclei (%) [1]: 10%
- Population Tubulin-Different-Phenotype (%) [1]: 3%
- Population Apoptotic (%) [2]: 71%
- Population Fragmented Nuclei (%) [2]: 35%
- Population Healthy Nuclei (%) [2]: 55%
- Population Hoechst High Intensity Objects (%) [2]: 4%
- Population Membrane Permeable-Phenotype (%) [2]: 8%
- Population Mitochondria Different-Phenotype (%) [2]: 4%
- Population Mitotic Cells (%) [2]: 28%
- Population Normal (%) [2]: 95%
- Population Pyknosed Nuclei (%) [2]: 8%
- Population Tubulin-Different-Phenotype (%) [2]: 11%
- Population Apoptotic (%) [3]: 79%
- Population Fragmented Nuclei (%) [3]: 31%
- Population Healthy Nuclei (%) [3]: 57%
- Population Hoechst High Intensity Objects (%) [3]: 3%
- Population Membrane Permeable-Phenotype (%) [3]: 11%
- Population Mitochondria Different-Phenotype (%) [3]: 5%
- Population Mitotic Cells (%) [3]: 20%
- Population Normal (%) [3]: 96%
- Population Pyknosed Nuclei (%) [3]: 11%
- Population Tubulin-Different-Phenotype (%) [3]: 4%
- Population Apoptotic (%) [4]: 71%
- Population Fragmented Nuclei (%) [4]: 12%
- Population Healthy Nuclei (%) [4]: 82%
- Population Hoechst High Intensity Objects (%) [4]: 2%
- Population Membrane Permeable-Phenotype (%) [4]: 5%
- Population Mitochondria Different-Phenotype (%) [4]: 1%
- Population Mitotic Cells (%) [4]: 28%
- Population Normal (%) [4]: 97%
- Population Pyknosed Nuclei (%) [4]: 5%
- Population Tubulin-Different-Phenotype (%) [4]: 0%
- Population Apoptotic (%) [5]: 78%
- Population Fragmented Nuclei (%) [5]: 26%
- Population Healthy Nuclei (%) [5]: 64%
- Population Hoechst High Intensity Objects (%) [5]: 1%
- Population Membrane Permeable-Phenotype (%) [5]: 9%
- Population Mitochondria Different-Phenotype (%) [5]: 4%
- Population Mitotic Cells (%) [5]: 21%
- Population Normal (%) [5]: 98%
- Population Pyknosed Nuclei (%) [5]: 8%
- Population Tubulin-Different-Phenotype (%) [5]: 5%
- Population Apoptotic (%) [6]: 75%
- Population Fragmented Nuclei (%) [6]: 20%
- Population Healthy Nuclei (%) [6]: 63%
- Population Hoechst High Intensity Objects (%) [6]: 2%
- Population Membrane Permeable-Phenotype (%) [6]: 6%
- Population Mitochondria Different-Phenotype (%) [6]: 2%
- Population Mitotic Cells (%) [6]: 25%
- Population Normal (%) [6]: 97%
- Population Pyknosed Nuclei (%) [6]: 15%
- Population Tubulin-Different-Phenotype (%) [6]: 2%
- Population Apoptotic (%) [7]: 84%
- Population Fragmented Nuclei (%) [7]: 30%
- Population Healthy Nuclei (%) [7]: 55%
- Population Hoechst High Intensity Objects (%) [7]: 4%
- Population Membrane Permeable-Phenotype (%) [7]: 13%
- Population Mitochondria Different-Phenotype (%) [7]: 5%
- Population Mitotic Cells (%) [7]: 15%
- Population Normal (%) [7]: 95%
- Population Pyknosed Nuclei (%) [7]: 13%
- Population Tubulin-Different-Phenotype (%) [7]: 4%
- Population Apoptotic (%) [8]: 90%
- Population Fragmented Nuclei (%) [8]: 12%
- Population Healthy Nuclei (%) [8]: 77%
- Population Membrane Permeable-Phenotype (%) [8]: 9%
- Population Mitochondria Different-Phenotype (%) [8]: 4%
- Population Mitotic Cells (%) [8]: 9%
- Population Pyknosed Nuclei (%) [8]: 9%
- Population Tubulin-Different-Phenotype (%) [8]: 5%
- Population Apoptotic (%) [9]: 85%
- Population Fragmented Nuclei (%) [9]: 28%
- Population Healthy Nuclei (%) [9]: 59%
- Population Hoechst High Intensity Objects (%) [9]: 3%
- Population Membrane Permeable-Phenotype (%) [9]: 6%
- Population Mitochondria Different-Phenotype (%) [9]: 5%
- Population Mitotic Cells (%) [9]: 14%
- Population Normal (%) [9]: 96%
- Population Pyknosed Nuclei (%) [9]: 12%
- Population Tubulin-Different-Phenotype (%) [9]: 3%
- Population Apoptotic (%) [10]: 78%
- Population Fragmented Nuclei (%) [10]: 29%
- Population Healthy Nuclei (%) [10]: 53%
- Population Membrane Permeable-Phenotype (%) [10]: 11%
- Population Mitochondria Different-Phenotype (%) [10]: 6%
- Population Mitotic Cells (%) [10]: 21%
- Population Pyknosed Nuclei (%) [10]: 17%
- Population Tubulin-Different-Phenotype (%) [10]: 4%
- Population Apoptotic (%) [11]: 88%
- Population Fragmented Nuclei (%) [11]: 34%
- Population Healthy Nuclei (%) [11]: 44%
- Population Hoechst High Intensity Objects (%) [11]: 9%
- Population Membrane Permeable-Phenotype (%) [11]: 16%
- Population Mitochondria Different-Phenotype (%) [11]: 9%
- Population Mitotic Cells (%) [11]: 11%
- Population Normal (%) [11]: 90%
- Population Pyknosed Nuclei (%) [11]: 21%
- Population Tubulin-Different-Phenotype (%) [11]: 9%
- Population Fragmented Nuclei (%) [12]: 16%
- Population Healthy Nuclei (%) [12]: 70%
- Population Hoechst High Intensity Objects (%) [12]: 5%
- Population Membrane Permeable-Phenotype (%) [12]: 7%
- Population Mitochondria Different-Phenotype (%) [12]: 3%
- Population Normal (%) [12]: 94%
- Population Pyknosed Nuclei (%) [12]: 13%
- Population Tubulin-Different-Phenotype (%) [12]: 2%
